# Shown are actives, neighbours in structure and some others; about 4.2% of the full set was active somewhere.
# TAAR1 ag: human TAAR1 agonists, primary screen, Fluo-8 calcium fluorescence, CHO RD-HGA16 cells. 360,000 tested, 0.99% active. Trace amine-associated receptor 1 (Homo sapiens), Q96RJ0. vehicle wells 0%, saturating PEA agonist 100%. activation, % at 3 µM. AID 624467, 2012;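 active = activation above the mean activation of all test compounds in the run plus 3 SD, cut at about 38% in these data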
#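 System: CHO-derived RD-HGA16 cells with stable Gα16 and human TAAR1 / Times: 17-24 h plating, Fluo-8 75 min 37 °C, 30 min RT / Technique: calcium-sensitive Fluo-8 signal, excitation 470-495, emission 515-575 nm / Measure: % activation relative to PEA EC100 response / Benchmarks: DMSO and PEA EC100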
# TAAR1 antagonist: human TAAR1 antagonists, primary screen, Fluo-8 calcium fluorescence, CHO RD-HGA16 cells | 360,000 tested, 1.5% active | Trace amine-associated receptor 1 (Homo sapiens), Q96RJ0 | antagonist | inhibition, % at 3 µM;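 active = inhibition above a per-plate cutoff, the mean inhibition of test compounds on that plate plus 3 SD, cut at about 49% in these data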
#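 Material: CHO RD-HGA16 cells bearing hTAAR1; compound dosing: one-point dosing, 3 µM nominal final; schedule: dye loading 75 min at 37 °C, then 30 min room temperature; measured by: calcium fluorescence with Fluo-8; control set: vehicle and agonist controls; replication: n of 1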
# OX1R antag-1: OX1R (HCRTR1) antagonists, primary screen, fluorescence, CHO/OX1R cells, Fluo-8 calcium, orexin A | Orexin/Hypocretin receptor type 1 (Homo sapiens), O43613 | Fluo-8 calcium fluorescence | inhibition, % at 5 µM | 330,000 tested, 0.43% active | AID 434989, 2010;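 active = inhibition above its plate's threshold, mean inhibition of all tested compounds on the plate plus 3 SD, cut at about 37% in these data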
# Target sequence (O43613 whole entry, looked up): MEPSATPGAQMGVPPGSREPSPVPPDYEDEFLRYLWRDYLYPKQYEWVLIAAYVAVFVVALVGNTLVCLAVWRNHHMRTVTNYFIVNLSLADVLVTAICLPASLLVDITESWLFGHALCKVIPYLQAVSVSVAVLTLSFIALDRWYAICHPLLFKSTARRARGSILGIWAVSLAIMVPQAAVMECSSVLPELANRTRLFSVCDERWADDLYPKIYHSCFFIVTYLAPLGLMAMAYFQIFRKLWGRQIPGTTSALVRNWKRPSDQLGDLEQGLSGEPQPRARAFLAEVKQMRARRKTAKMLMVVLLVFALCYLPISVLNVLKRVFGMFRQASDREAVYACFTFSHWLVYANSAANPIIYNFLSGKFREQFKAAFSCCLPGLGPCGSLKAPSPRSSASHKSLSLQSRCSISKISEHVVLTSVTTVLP
# OX1R antag-2: antagonists of human orexin 1 receptor (OX1R); Orexin/Hypocretin receptor type 1 (Homo sapiens), O43613; OX1R-expressing cells, FRET antagonist read-out; inhibition, % at 6.6 µM; 330,000 tested, 1.8% active; in the data active = inhibition mostly above about 38%, no sharp cut-off; inactive = mostly below about 40%
# GalR3 antag: GalR3 antagonists in HEK293 cells, primary screen, cell-based, fluorescence readout. HEK293 GalR3-CNG cAMP membrane potential fluorescence; galR3 body fused to GalR1 C-terminus. 360,000 tested, 0.44% active. inhibition, % at 3 µM. Galanin receptor type 3 (Homo sapiens), O60755;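 active = inhibition above the screen-wide average plus 3 SD, cut at about 13% in these data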;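 note: forskolin and galanin both at EC90 stimulate the cells; cAMP rise reported by CNG channel membrane potential dye signal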
# Target sequence (O60755 1-299 limits assumed): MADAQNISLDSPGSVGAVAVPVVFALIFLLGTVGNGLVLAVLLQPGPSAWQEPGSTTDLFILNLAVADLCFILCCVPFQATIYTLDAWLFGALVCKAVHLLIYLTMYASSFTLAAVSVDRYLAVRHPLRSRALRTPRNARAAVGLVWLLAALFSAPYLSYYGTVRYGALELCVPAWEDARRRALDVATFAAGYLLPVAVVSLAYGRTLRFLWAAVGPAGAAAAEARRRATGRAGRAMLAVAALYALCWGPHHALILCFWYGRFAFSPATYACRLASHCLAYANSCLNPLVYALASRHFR
# CHO parental Ca: ATP-evoked calcium signal inhibitors, parental CHO, primary screen, counter-screen for OX1R antagonist project, cell-based, fluorescence, Fluo-8 calcium dye | parental CHO-K1, ATP-induced calcium, Fluo-8 fluorescence | inhibition, % at 5.6 µM | 330,000 tested, 0.63% active | AID 463079, 2010;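 active = inhibition above that plate's mean sample inhibition plus 3 SD, cut at about 26% in these data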
#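 Test system: parental CHO cells; detection: calcium-sensitive Fluo-8 fluorescence; evaluation: percent inhibition of calcium signal; also added: ATP as calcium-mobilizing challenge; repeats: one well per compound; control set: ATP-challenged DMSO wells low, unchallenged DMSO wells high; compound: single nominal dose of 5.6 µM per compound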
# nonsel antag count: nonselective antagonists in TAAR1 counter-screen cells, counter-screen for hTAAR1 antagonist project, cell-based, fluorescence, calcium. shares compounds with TAAR1 antagonist. counterscreen cell line, antagonist mode. inhibition, % at 3 µM. 2,400 tested, 77% active. AID 651780, 2012; in the data active = inhibition above about 22%;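 note: CHO-Ga16 host cells stimulated with ATP at an EC80 level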
# TAAR1 ant conf: human TAAR1 antagonists, retest of hits, confirmation, cell-based, fluorescence | shares compounds with TAAR1 antagonist | TAAR1-expressing cells, fluorescence antagonist read-out | inhibition, % at 3 µM | 2,400 tested, 40% active | AID 651785, 2012; in the data active = inhibition above about 49%;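 note: CHO-Ga16 host cells challenged with agonist PEA near its EC80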
# Ga16 nonsel ag: calcium activation in Ga16-expressing cells, counter-screen for TAAR1 antagonist project, cell-based, fluorescence; shares compounds with TAAR1 antagonist; agonist counterscreen; 2,400 tested, 18% active; activation, % at 3 µM; in the data active = activation above about 12%
# TAAR1 ag counter: TAAR1 activation by candidate antagonists – cell-based, fluorescence, counter-screen for TAAR1 antagonist project. shares compounds with TAAR1 antagonist. hTAAR1 cell line, agonist mode. activation, % at 3 µM. 2,400 tested, 2% active; in the data active = activation above about 37%;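 note: CHO cells stably expressing TAAR1 with calcium dye readout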
# Hits are given with their value; . = inactive; / = not tested or not shown.
SMILES,TAAR1 ag,TAAR1 antagonist,OX1R antag-1,OX1R antag-2,GalR3 antag,CHO parental Ca,nonsel antag count,TAAR1 ant conf,Ga16 nonsel ag,TAAR1 ag counter
C=CC[C@H](CC(=O)NCCO)C(=O)NC[C@@H](OC(=O)[C@@H](CC=C)Cc1ccc(F)cc1)c1ccccc1,.,.,.,.,.,.,/,/,/,/
CC(=O)n1cc([C@@H]2C=C(C(=O)N3CCN(Cc4ccccc4)CC3)O[C@H](OCc3ccc(CO)cc3)C2)c2ccccc21,.,52,.,.,.,.,.,.,.,.
COc1ccccc1NC(=O)c1ccc(NC(=O)COC(=O)c2ccc(O)cc2)cc1,.,65,.,.,.,.,25,.,.,.
CC(=O)Nc1ccc(SCC(=O)c2c(N)n(Cc3ccccc3)c(=O)n(C)c2=O)cc1,.,77.0,.,.,.,.,29.7,.,13.1,.
COc1cccc(OC)c1OCCOc1ccc(C(=O)c2ccccc2)cc1,.,52,.,.,.,.,31,59,.,.
COc1ccccc1N(C(=O)CN1C(=O)c2ccccc2S1(=O)=O)C(C(=O)NCC1CCCO1)c1ccc(F)cc1 (configuration not stated),.,.,.,.,.,.,/,/,/,/
Cc1cccc(NC(=O)c2ccc3c(c2)OCCO3)c1C,.,.,.,.,.,.,/,/,/,/
O=C(N/N=C/c1sc(=O)n(Cc2ccc(Br)cc2)c1Cl)c1ccco1,.,81,.,.,.,.,39,77,17,.
Clc1ccccc1C=NNc1ccccn1,.,.,/,/,.,/,/,/,/,/
COC(=O)c1ccc(NC(=O)CSc2nnnn2C2CCCCC2)cc1,.,65,.,.,.,.,.,.,.,.
Cc1cc(C(F)F)nn1CC(=O)NCc1ccco1,.,.,.,.,.,.,/,/,/,/
CCOc1ccc(C(=O)CCC(=O)N2CCN(S(=O)(=O)c3cccc(F)c3)CC2)cc1,.,69.9,.,.,.,.,.,.,.,.
Cc1ccc(NS(=O)(=O)c2ccc(C(=O)NCc3cccnc3)cc2)cc1,.,.,.,.,.,.,/,/,/,/
O=C(Nc1cccc(Cl)c1Cl)c1ccc(-c2ccccc2)cc1,.,60,.,.,.,.,35,90,.,.
Cc1cc(N)n2ncc(-c3ccccc3)c2n1,.,.,.,.,.,.,/,/,/,/
Cc1nn(-c2ccccc2)c(Cl)c1C(=O)NCC(=O)O,.,.,.,.,.,.,/,/,/,/
Clc1cccc(CSc2ccc(-c3cccnc3)nn2)c1,.,.,.,.,.,.,/,/,/,/
COc1ccc(CCNc2oc(COc3ccccc3Cl)nc2C#N)cc1OC,.,64,.,.,.,.,39,55,.,.
COc1ccc(-c2nc3ccccc3n2Cc2ccccc2)cc1,.,.,.,.,.,.,/,/,/,/
O=C(Nc1cccc(S(=O)(=O)N2CCCCCC2)c1)c1cc(=O)c2ccccc2o1,.,79,.,.,.,.,42,57,15,.
CCC(=O)Nc1cccc(-c2nc3ccccc3o2)c1,.,.,.,.,.,.,/,/,/,/
COc1ccc2nc(/N=C\N(C)C)sc2c1,.,.,.,.,.,.,/,/,/,/
CCOC(=O)c1oc2ccccc2c1COC(=O)CNC(=O)c1cc(OC)c(OC)c(OC)c1,.,.,.,.,.,.,/,/,/,/
COCCn1c(C)cc2c(c1=O)C(c1ccccc1F)C(C#N)=C(N)O2 (configuration not stated),.,.,.,.,.,.,/,/,/,/
CCN=C1SC(C(=O)Nc2ccc(Cl)c(Cl)c2)CC(=O)N1CC (configuration not stated),.,80,.,.,.,.,44,66,13,.
SMILES,TAAR1 ag,TAAR1 antagonist,OX1R antag-1,OX1R antag-2,GalR3 antag,CHO parental Ca,nonsel antag count,TAAR1 ant conf,Ga16 nonsel ag,TAAR1 ag counter
Cc1csc(SCCn2c(N3CCN(c4ccccc4)CC3)nc3c2c(=O)[nH]c(=O)n3C)n1,.,54,.,.,.,.,.,.,.,.
O=C(Nc1ccc(C(=O)O)cc1)/C(=C\C=C\c1ccccc1)NC(=O)c1cccc(Br)c1,.,.,.,.,.,.,/,/,/,/
C=CC[C@@H](CC(=O)OC(C)(C)C)C(=O)OC[C@@H]1CCCN1C(=O)[C@@H](CC=C)CC(=O)N[C@@H](CO)Cc1ccccc1,.,.,.,.,.,.,/,/,/,/
COc1ccccc1NC(=O)CSc1nnc(-c2ccc(C)cc2)o1,.,.,.,.,.,.,/,/,/,/
Cc1nn(C)cc1CNC(=O)C1CCC(=O)N(CC2CCCCC2)C1 (configuration not stated),.,.,.,.,.,.,/,/,/,/
COc1ccccc1NC(=O)c1ccc(NC(=O)COC(=O)CCC2CCCC2)cc1,.,58,.,.,.,.,.,.,.,.
C=CCN(C(=O)C1CC(=O)N(C2CCCC2)C1)c1nc(-c2ccc(S(C)(=O)=O)cc2)cs1 (configuration not stated),.,78,.,.,.,.,38,65,18,.
O=C(NCCc1ccccc1F)c1ccc2c(c1)OCCO2,.,.,.,.,.,.,/,/,/,/
O=C(C1=C[C@H](c2coc3ccccc3c2=O)C[C@H](OCc2ccc(CO)cc2)O1)N1CCN(Cc2ccc3c(c2)OCO3)CC1,.,49,.,.,.,.,.,.,.,.
COc1ccccc1OCC(=O)Nc1cccc(-c2nc3ccccc3o2)c1,.,66,.,.,.,.,33,.,.,.
Cc1cccc(CN2C(=O)[C@H]3Cc4c([nH]c5ccccc45)C(C)(C)N3C2=O)c1,.,60.5,.,.,.,.,24.1,.,.,.
CC(C)Cn1c(N)c(C(=O)CSc2ccccc2)c(=O)n(C)c1=O,.,65.9,.,.,.,.,49.1,65.4,15.6,.
